Assay results: ChEMBL document CHEMBL1148356, “Synthesis and biological evaluation of 3-heterocyclyl-7,8,9,10-tetrahydro-(7,10-ethano)-1,2,4-triazolo[3,4-a]phthalazines and analogues as subtype-selective inverse agonists for the GABA(A)alpha5 benzodiazepine binding site” (J Med Chem, 2004)
pKi: −log10 of the molar value. Calls of active or inactive are those of the source. No cut-off for these calls is given here.

Legend:
[1] = target: T1, GABA-A receptor; alpha-2/beta-3/gamma-2 (Homo sapiens, UniProt P18507+P28472+P47869); test: Binding affinity towards human gamma-aminobutyric-acid A receptor alpha-2-beta-3-gamma-2 using [3H]Ro-151788 expressed in L(tk-) cells; type: cell-based
T1 sequence (P18507 whole entry): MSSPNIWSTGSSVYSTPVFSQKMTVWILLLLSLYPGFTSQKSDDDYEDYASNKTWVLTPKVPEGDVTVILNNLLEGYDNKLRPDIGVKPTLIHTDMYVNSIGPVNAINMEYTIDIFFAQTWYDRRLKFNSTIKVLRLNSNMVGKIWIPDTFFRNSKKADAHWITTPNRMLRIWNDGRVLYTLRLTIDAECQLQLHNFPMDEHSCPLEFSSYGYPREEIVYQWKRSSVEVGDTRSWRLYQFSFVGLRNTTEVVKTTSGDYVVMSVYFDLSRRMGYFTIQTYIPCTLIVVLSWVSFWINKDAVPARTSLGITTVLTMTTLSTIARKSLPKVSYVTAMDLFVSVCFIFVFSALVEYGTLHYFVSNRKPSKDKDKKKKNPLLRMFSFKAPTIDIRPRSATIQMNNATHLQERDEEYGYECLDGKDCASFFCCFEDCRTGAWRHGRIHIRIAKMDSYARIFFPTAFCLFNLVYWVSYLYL
T1 sequence (P28472 whole entry): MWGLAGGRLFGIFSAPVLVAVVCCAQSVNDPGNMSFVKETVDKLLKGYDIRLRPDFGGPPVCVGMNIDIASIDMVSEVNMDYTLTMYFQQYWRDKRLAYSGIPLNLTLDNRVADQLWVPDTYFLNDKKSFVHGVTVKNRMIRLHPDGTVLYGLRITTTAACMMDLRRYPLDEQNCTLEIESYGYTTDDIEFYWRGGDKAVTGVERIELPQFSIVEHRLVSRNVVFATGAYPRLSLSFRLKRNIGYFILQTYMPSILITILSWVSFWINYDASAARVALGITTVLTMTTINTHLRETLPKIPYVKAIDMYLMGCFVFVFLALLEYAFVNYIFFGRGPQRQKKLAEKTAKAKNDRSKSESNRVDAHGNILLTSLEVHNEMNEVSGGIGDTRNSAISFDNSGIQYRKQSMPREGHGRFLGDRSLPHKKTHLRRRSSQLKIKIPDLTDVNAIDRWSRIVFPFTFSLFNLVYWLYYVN
T1 sequence (P47869 whole entry): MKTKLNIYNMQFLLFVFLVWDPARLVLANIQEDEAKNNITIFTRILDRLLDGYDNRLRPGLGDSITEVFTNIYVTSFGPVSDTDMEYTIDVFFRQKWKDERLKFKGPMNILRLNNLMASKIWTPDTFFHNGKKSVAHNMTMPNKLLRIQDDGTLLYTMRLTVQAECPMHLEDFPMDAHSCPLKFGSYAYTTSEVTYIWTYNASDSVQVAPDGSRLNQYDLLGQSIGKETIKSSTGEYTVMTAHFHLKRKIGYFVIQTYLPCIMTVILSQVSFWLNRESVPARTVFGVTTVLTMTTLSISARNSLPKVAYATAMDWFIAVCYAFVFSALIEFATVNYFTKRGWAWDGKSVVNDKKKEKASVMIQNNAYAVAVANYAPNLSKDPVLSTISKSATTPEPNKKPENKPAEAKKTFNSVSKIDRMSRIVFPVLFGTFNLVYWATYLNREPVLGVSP

[2] = target: T2, GABA-A receptor; alpha-3/beta-3/gamma-2 (Homo sapiens) (UniProt P18507+P28472+P34903); test: Percent change in electrophysiological response in Xenopus oocytes expressing Alpha3-beta3-gamma2 GABA-A receptor; type: functional, cell-based; conditions: Oocyte
Method in brief: (§1)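 Two-electrode voltage clamp on Xenopus oocytes injected with human GABA-A subunit cDNAs, 24-72 h expression, perfused with modified Barth's medium at pH 7.5, clamped between -40 and -70 mV. The GABA EC20 was titrated against a 3 mM GABA maximum. […] Result is % change of control current, mean ± SE of ≥4 oocytes.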

[3] = target: T3, GABA-A receptor; alpha-1/beta-3/gamma-2 (Homo sapiens, UniProt P14867+P18507+P28472); test: Binding affinity towards human alpha-1-beta-3-gamma-2 GABA-A receptor using [3H]Ro-151788 expressed in L(tk-) cells; type: cell-based
T3 sequence (P14867 whole entry): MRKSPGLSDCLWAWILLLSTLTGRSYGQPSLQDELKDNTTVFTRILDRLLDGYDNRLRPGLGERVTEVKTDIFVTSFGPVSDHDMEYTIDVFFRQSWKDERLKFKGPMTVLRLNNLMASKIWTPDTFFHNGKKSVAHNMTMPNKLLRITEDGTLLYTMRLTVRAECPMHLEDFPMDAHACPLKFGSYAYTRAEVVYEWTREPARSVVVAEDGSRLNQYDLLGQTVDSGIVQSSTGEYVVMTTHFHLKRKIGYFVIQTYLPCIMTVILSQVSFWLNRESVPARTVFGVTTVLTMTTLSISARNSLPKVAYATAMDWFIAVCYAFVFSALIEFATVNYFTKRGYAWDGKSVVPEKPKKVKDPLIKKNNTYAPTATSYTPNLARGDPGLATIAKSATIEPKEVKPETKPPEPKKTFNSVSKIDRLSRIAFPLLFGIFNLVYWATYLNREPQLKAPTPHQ
T3 sequence (P18507 whole entry): T1 sequence (P18507 whole entry)
T3 sequence (P28472 whole entry): T1 sequence (P28472 whole entry)

[4] = target: T4, GABA-A receptor; alpha-1/beta-3/gamma-2 (Homo sapiens) (UniProt P14867+P18507+P28472); test: Percent change in electrophysiological response in Xenopus oocytes expressing Alpha1-beta3-gamma2 GABA-A receptor; type: functional, cell-based; conditions: Oocyte; method in brief: as §1
[5] = target: T5, GABA-A receptor; alpha-5/beta-3/gamma-2 (Homo sapiens) (UniProt P18507+P28472+P31644); test: Percent change in electrophysiological response in Xenopus oocytes expressing Alpha-5-beta-3-gamma-2 GABA-A receptor; type: functional, cell-based; conditions: Oocyte; method in brief: as §1
[6] = target: T6, GABA-A receptor; alpha-2/beta-3/gamma-2 (Homo sapiens) (UniProt P18507+P28472+P47869); test: Percent change in electrophysiological response in Xenopus oocytes expressing Alpha2-beta3-gamma2 GABA-A receptor; type: functional, cell-based; conditions: Oocyte; method in brief: as §1
[7] = target: T7, GABA-A receptor; alpha-5/beta-3/gamma-2 (Homo sapiens, UniProt P18507+P28472+P31644); test: Binding affinity towards human alpha-5-beta-3-gamma-2 GABA-A receptor using [3H]Ro-151788 expressed in L(tk-) cells; type: cell-based
T7 sequence (P18507 whole entry): T1 sequence (P18507 whole entry)
T7 sequence (P28472 whole entry): T1 sequence (P28472 whole entry)
T7 sequence (P31644 whole entry): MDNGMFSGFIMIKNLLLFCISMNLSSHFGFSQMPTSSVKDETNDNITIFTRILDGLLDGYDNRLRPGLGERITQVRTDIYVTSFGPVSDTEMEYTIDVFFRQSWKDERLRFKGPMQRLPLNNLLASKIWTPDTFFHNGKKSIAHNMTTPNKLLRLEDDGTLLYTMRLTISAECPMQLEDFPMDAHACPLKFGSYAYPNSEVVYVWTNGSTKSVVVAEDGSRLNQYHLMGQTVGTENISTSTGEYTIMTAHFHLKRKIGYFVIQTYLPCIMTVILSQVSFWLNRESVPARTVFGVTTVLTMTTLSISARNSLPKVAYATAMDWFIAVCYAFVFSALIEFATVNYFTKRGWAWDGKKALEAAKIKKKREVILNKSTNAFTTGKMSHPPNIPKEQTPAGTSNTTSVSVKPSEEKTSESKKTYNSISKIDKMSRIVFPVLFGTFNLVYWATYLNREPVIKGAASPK

[8] = target: T8, GABA-A receptor; alpha-3/beta-3/gamma-2 (Homo sapiens, UniProt P18507+P28472+P34903); test: Binding affinity towards human gamma-aminobutyric-acid A receptor alpha-3-beta-3-gamma-2 using [3H]Ro-151788 expressed in L(tk-) cells; type: cell-based
T8 sequence (P18507 whole entry): T1 sequence (P18507 whole entry)
T8 sequence (P28472 whole entry): T1 sequence (P28472 whole entry)
T8 sequence (P34903 whole entry): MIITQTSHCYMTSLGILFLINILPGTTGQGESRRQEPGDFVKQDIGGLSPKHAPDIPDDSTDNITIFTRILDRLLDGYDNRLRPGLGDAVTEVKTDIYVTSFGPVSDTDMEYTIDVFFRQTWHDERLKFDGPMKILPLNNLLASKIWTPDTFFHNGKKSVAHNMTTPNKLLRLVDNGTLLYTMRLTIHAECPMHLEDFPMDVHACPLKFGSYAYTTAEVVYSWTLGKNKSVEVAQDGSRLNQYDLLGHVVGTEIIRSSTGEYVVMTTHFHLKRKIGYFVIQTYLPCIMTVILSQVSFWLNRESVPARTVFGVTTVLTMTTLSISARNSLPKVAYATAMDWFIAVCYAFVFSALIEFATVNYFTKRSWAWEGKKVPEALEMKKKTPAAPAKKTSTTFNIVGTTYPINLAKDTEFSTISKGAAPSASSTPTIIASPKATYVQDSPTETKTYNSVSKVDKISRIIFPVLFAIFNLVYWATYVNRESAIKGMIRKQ

[9] = Oral bioavailability in rat; type: ADME, organism-based; conditions: in vivo
Method in brief: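 Male SD rats with jugular cannulas were fasted overnight and dosed either by tail-vein IV bolus or orally (n = 3 per route). Serial jugular blood samples were taken up to 8 h. Plasma was frozen at −20 °C, protein-precipitated with acetonitrile containing internal standard, and quantified by LC-MS/MS.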

[10] = target: T2, GABA-A receptor; alpha-3/beta-3/gamma-2 (Homo sapiens); test: Percent maximum change in electrophysiological response in Xenopus oocytes expressing alpha-3-beta-3-gamma-2 GABA-A receptor; type: functional, cell-based; conditions: Oocyte; method in brief: as §1
[11] = target: T5, GABA-A receptor; alpha-5/beta-3/gamma-2 (Homo sapiens); test: Percent maximum change in electrophysiological response in Xenopus oocytes expressing alpha-5-beta-3-gamma-2 GABA-A receptor; type: functional, cell-based; conditions: Oocyte; method in brief: as §1
[12] = target: T4, GABA-A receptor; alpha-1/beta-3/gamma-2 (Homo sapiens); test: Percent maximum change in electrophysiological response in Xenopus oocytes expressing alpha-1-beta-3-gamma-2 GABA-A receptor; type: functional, cell-based; conditions: Oocyte; method in brief: as §1
[13] = target: T6, GABA-A receptor; alpha-2/beta-3/gamma-2 (Homo sapiens); test: Percent maximum change in electrophysiological response in Xenopus oocytes expressing alpha-2-beta-3-gamma-2 GABA-A receptor; type: functional, cell-based; conditions: Oocyte; method in brief: as §1
Rattus norvegicus = test: Tested for cognitive performance in rats in delayed matching-to-place version of water maze test at 0.3 mg/kg i.p.; Enhanced performance; type: functional, organism-based; design: dose 0.3 mg/kg

Structure (SMILES) | pKi [1] | Efficacy [2] | pKi [3] | Efficacy [4] | Efficacy [5] | Efficacy [6] | pKi [7] | pKi [8] | bioavailability [9] | Efficacy [10] | Efficacy [11] | Efficacy [12] | Efficacy [13] | Activity (Rattus norvegicus)
Cc1cccc(COc2nn3c(-c4cnccn4)nnc3c3c2C2CCC3CC2)n1 | 7.55 | 19% | 7.08 | 12% | -9% | 8% | 8.74 | 7.97 |  |  |  |  |  | 
Cc1cccc(COc2nn3c(-c4nc(C)no4)nnc3c3c2C2CCC3CC2)n1 |  | -21% | 7.12 | -15% | -35% | -10% | 8.85 | 7.96 | < 1% |  |  |  |  | 
Cc1cccc(COc2nn3c(-c4ccccc4)nnc3c3c2C2CCC3CC2)n1 | 7.35 | 44% | 6.91 | 53% | 14% | 35% | 8.52 | 7.63 |  |  |  |  |  | 
Cc1noc(-c2nnc3c4c(c(OCc5ccccc5Br)nn23)C2CCC4CC2)n1 | 7.78 | 12% | 7.23 | -12% | -42% | -18% | 9.00 | 8.21 |  |  |  |  |  | 
Cc1cccc(COc2nn3c(-c4ccccc4)nnc3c3ccccc23)n1 | 9.00 | -8.3% | 8.72 | 0.7% | 11% | -3.8% | 8.89 | 9.48 |  |  |  |  |  | 
CCOC(=O)c1ncn2c1[C@@H]1CCCN1C(=O)c1cc(OC)ccc1-2 |  | -3% |  | -12% | -12% | -17% |  |  |  | -11% | -21% | -18% | -26% | 
Cc1cccc(COc2nn3c(-c4cc(C)on4)nnc3c3c2C2CCC3CC2)n1 |  | -1% |  | 21% | -29% | 14% |  |  | 3% |  |  |  |  | 
CC1(C)CC(=O)c2c(SCCO)sc(-c3nccs3)c2C1 |  |  |  |  |  |  |  |  |  |  |  |  |  | Active
